The record followed here is BindingDB's records for doi:10.1021/jm990396t (Glaxo Wellcome Research and Development, 2000).

Sequence of Kynurenine 3-monooxygenase (O88867 whole entry): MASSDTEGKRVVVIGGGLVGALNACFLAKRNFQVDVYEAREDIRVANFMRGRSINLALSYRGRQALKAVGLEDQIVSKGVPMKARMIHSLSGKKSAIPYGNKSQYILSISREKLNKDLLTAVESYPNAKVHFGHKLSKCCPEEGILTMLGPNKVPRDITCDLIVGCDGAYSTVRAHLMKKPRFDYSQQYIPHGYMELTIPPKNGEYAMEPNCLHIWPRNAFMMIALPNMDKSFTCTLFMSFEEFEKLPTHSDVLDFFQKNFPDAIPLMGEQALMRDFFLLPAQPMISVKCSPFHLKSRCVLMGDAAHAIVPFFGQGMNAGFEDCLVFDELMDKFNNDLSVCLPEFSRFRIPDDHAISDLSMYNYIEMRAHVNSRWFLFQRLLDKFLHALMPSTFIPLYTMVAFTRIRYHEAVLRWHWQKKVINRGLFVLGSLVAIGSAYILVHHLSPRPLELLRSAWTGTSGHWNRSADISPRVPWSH

The target of the assay is Kynurenine 3-monooxygenase (Rattus norvegicus, UniProt O88867). In words: Inhibition of Kynurenine-3-hydroxylase enzyme isolated from the rat liver. In outline:
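Enzyme source: P2 mitochondrial pellet from rat liver, resuspended in 0.32 M sucrose. Activity measured as ³HOH release from 3-[³H]-L-kynurenine at its K_m concentration, 37 °C, under conditions linear with time and enzyme protein. Five inhibitor concentrations tested. IC50 taken as the mean of at least 2 experiments run in duplicate, with variation <20%.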
A word on the IC50: it is the concentration needed to halve the response being measured. The low end stands for greater potency, the high end for weaker potency. The compound `COC(=O)C(=O)CC(=O)c1ccc(Cl)c(Cl)c1` [4-(3,4-Dichloro-phenyl)-2-hydroxy-4-oxo-but-2-enoic acid methyl ester] registered a concentration for half-maximal inhibition (IC50) of 1900 nM.

For `COC(=O)C(=O)CC(=O)c1cccc(Cl)c1` [4-(3-Chloro-phenyl)-2-hydroxy-4-oxo-but-2-enoic acid methyl ester], inhibition was half-maximal at 1900 nM (IC50). For `COC(=O)C(=O)CC(=O)c1ccc(Br)cc1` [4-(4-Bromo-phenyl)-2-hydroxy-4-oxo-but-2-enoic acid methyl ester], the concentration for half-maximal inhibition (IC50) worked out at 1900 nM. As to `O=C(O)C(=O)CC(=O)c1cccc(Br)c1` [(Z)-4-(3-Bromo-phenyl)-2-hydroxy-4-oxo-but-2-enoic acid], the midpoint of inhibition, the IC50, lay at 1700 nM.
